From PubChem BioAssay
DENV2 CPE rescue: protects cells from dengue virus 2 cytopathic effect | DENV2-infected cells, cytopathic effect rescue, plate reader | CPE inhibition, % at 9.99 µM | 1.7% of 350,000 active | AID 651640; in the data active means CPE inhibition above about 20%, passing the limit was not always enough; inconclusive means no clear call, values can overlap the other calls; tested in BHK-21 cells
MLL AF4-AF9 inh: inhibitors of human MLL-AF4/AF9 interaction | AlphaScreen, biotin-AF4 peptide binding to FLAG-AF9 | inhibition, % at 10 µM | 0.47% of 350,000 active | AID 651704;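 active means every replicate reaching a set inhibition limit, whatever the replicate mean, cut at about 25% in these data; inconclusive means mean inhibition reaches that limit but some replicates miss it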
Target sequence (P42568 whole entry, looked up): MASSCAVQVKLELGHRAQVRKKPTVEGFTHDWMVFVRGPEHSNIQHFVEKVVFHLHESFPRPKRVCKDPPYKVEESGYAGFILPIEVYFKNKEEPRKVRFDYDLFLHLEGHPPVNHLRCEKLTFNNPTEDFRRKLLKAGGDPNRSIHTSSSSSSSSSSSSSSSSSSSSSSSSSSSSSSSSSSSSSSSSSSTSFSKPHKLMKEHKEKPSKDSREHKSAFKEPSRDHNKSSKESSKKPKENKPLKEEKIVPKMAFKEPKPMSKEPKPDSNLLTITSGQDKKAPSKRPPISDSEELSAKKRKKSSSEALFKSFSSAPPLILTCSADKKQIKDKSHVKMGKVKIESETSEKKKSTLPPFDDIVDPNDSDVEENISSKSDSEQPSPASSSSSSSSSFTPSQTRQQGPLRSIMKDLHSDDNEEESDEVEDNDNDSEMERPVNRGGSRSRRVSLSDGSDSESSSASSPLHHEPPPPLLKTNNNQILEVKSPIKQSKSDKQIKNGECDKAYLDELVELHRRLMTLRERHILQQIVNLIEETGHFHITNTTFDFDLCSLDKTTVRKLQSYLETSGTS
CaV13 ICDI inh: Primary screen for inhibitors of IQ motif and Ca2+-dependent inactivation inhibitor domain binding in CACNA1D, Förster resonance energy transfer in living cells, … | HEK cells, CFP/YFP FRET ICDI-IQ, plate reader, 10 min; percent FRET-ratio fall versus neutral wells | inhibition, % at 12.3 µM | 0.098% of 340,000 active | AID 743397;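 active means mean replicate inhibition of at least 30% and at least 1% of replicates passing that level; inconclusive means only one of the two criteria is met; inactive means neither criterion is met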
SIRT5 inh: inhibitors of human sirtuin-5 desuccinylase. Q9NXA8. Purified SirT5, succinyl-peptide AMC, trypsin-coupled fluorescence. inhibition, % at 15 µM. 1.1% of 330,000 active. AID 652115; in the data active means inhibition above about 15%; inconclusive means no clear call, values can overlap the other calls
S100A4 MyoIIA: blocks human S100A4 binding to myosin IIA peptide. inhibition, % at 10.7 µM. S100A4/TAMRA-MyoIIA peptide fluorescence polarization. P26447. AID 652163. 0.14% of 360,000 active;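 active means mean inhibition of at least 70% across replicates, with every replicate also reaching that level; inconclusive means mean inhibition reaches 70% but some replicates fall short; inactive means mean inhibition below 70%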
Target sequence (P26447 whole entry, looked up): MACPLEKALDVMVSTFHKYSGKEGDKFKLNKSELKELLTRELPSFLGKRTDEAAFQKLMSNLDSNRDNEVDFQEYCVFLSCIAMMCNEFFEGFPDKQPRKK
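Material: S100A4 monomer protein / Buffer or medium: 50 mM HEPES pH 7.2, 10 mM CaCl2, 100 mM KCl / Times: 5 min incubation before reading / Benchmarks: neutral control DMSO, positive control TFP / Reagent: labelled myosin peptide probe, 5 nM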
Large screens that a line does not name were inactive; ! = not active in a repeat. Most compounds without a hit are left out; they make up all but 2.7% or so of the library.

COC(=O)CCCCC1SCC2NC(=O)NC21 (configuration not stated)	none
CN(C)C(=O)c1cccc(-c2ccc3c(c2)[C@@H]2[C@@H](CCN2C(=O)Cc2ccccc2)[C@H](CO)N3)c1	none (no result: CaV13 ICDI inh)
CCC(=O)N1CC2(C1)[C@H](c1ccccc1)[C@H](CO)N2C(=O)c1cccnc1	DENV2 CPE rescue 24 (no result: CaV13 ICDI inh)
Cc1ccc(NC(=O)C2CCN(C(=O)c3ccco3)CC2)cc1C	SIRT5 inh 79
COc1ccc(-c2csc(NC(=O)c3ccc(S(C)(=O)=O)cc3)n2)cc1	none
COC(=O)[C@@]1(CCS(=O)(=O)c2ccccc2)N=C(c2ccc(OCCCO)cc2)O[C@H]1c1ccccc1	DENV2 CPE rescue 27 (no result: CaV13 ICDI inh)
Cc1noc(C)c1NC(=O)N1C[C@@H](O)COC[C@H]2O[C@@H](CC(=O)NCC3CCCCC3)CC[C@@H]21	none (no result: CaV13 ICDI inh)
Cc1ccc(NC(=O)C[C@H]2CC[C@H]3[C@@H](COc4ccc(NC(=O)C5CCC5)cc4C(=O)N3C)O2)cc1	none (no result: CaV13 ICDI inh)
COc1cc2sc3ccc(C#Cc4ccccn4)cc3c(=O)c2cc1OC	DENV2 CPE rescue 22.5 (no result: MLL AF4-AF9 inh, SIRT5 inh)
CO[C@H]1CN(C)C(=O)c2ccc(NC(=O)c3cnccn3)cc2OC[C@H](C)N(CC2CC2)C[C@@H]1C	none (no result: CaV13 ICDI inh)
C[C@@H]1CN([C@@H](C)CO)C(=O)c2cc(NS(=O)(=O)c3cccs3)ccc2O[C@@H](C)CCCCO[C@@H]1CN(C)Cc1ccc2c(c1)OCO2	none (no result: MLL AF4-AF9 inh, CaV13 ICDI inh, SIRT5 inh, S100A4 MyoIIA)
CC(C)NC(=O)N(C)C[C@@H]1Oc2cc(-c3ccccc3F)ccc2S(=O)(=O)N([C@H](C)CO)C[C@@H]1C	none (no result: CaV13 ICDI inh)
C/C(=N\NC(=O)c1ccccc1O)c1cccc(NC(=O)c2ccccc2)c1	none
CN(C)CCNc1ccc(CO)c2sc3ccc(O)cc3c(=O)c12	none (no result: SIRT5 inh)
Cc1ccc(S(=O)(=O)N2[C@@H]3CNC[C@H]2C3c2ccc(-c3ccc(C(=O)N(C)C)cc3)cc2)cc1 (some centres not stated)	none (no result: CaV13 ICDI inh)
CC12CCC(=O)N1C(C(=O)Nc1ccc(S(=O)(=O)N3CCCCC3)cc1)CS2 (configuration not stated)	DENV2 CPE rescue 32
ON(CCc1ccncc1)Cc1ccccc1	S100A4 MyoIIA 72 (no result: SIRT5 inh)
Cc1cc(O)c(/C=N/c2ccccn2)c(=O)o1	none (no result: DENV2 CPE rescue, MLL AF4-AF9 inh, CaV13 ICDI inh)
O=C(c1cnccn1)N1CC(=O)N2[C@H](CO)[C@H](c3ccc(C#CC4CC4)cc3)[C@@H]2C1	none (no result: CaV13 ICDI inh)
Cc1ccccc1-n1cnc2c(sc3nc(N4CCOCC4)c4c(c32)CCCC4)c1=O	DENV2 CPE rescue 42
COCC#Cc1cnc2c(c1)C(=O)N([C@H](C)CO)C[C@H](C)[C@H](CN(C)C(=O)C1CCC1)O2	S100A4 MyoIIA 133.2 (no result: CaV13 ICDI inh)
C=CCC1[C@H](C)[C@H]2[C@@H]3CC[C@@H](C3)[C@H]2CN1S(=O)(=O)c1ccc(C)cc1 (some centres not stated)	none
c1ccc2c(NCCc3c[nH]c4ccccc34)c3ccccc3nc2c1	MLL AF4-AF9 inh 44
CCC(=O)N1C[C@H]2[C@@H](c3ccccc31)[C@@H](CO)N2Cc1cc(F)ccc1F	SIRT5 inh 28.3 (no result: CaV13 ICDI inh)
C[C@H]1CN([C@@H](C)CO)C(=O)c2cc(NC(=O)Cc3ccccc3)ccc2O[C@@H]1CN(C)Cc1ccc(C(F)(F)F)cc1	none (no result: CaV13 ICDI inh)
Cc1sc2cc3c(c(C(=O)c4ccccc4)[n+]2c1C)-c1cccc2cccc-3c12	DENV2 CPE rescue 36, MLL AF4-AF9 inh 25
Cc1ccc2nc(/C(C#N)=C/c3ccccc3C(=O)O)[nH]c2c1	none
COc1ccc(-c2ccc([C@@H]3[C@H]4CN(CC5CCOCC5)CCCCN4[C@H]3CO)cc2)cc1	DENV2 CPE rescue 62.8 (no result: CaV13 ICDI inh)
CCC1CCCCN1CCCNC(=O)Cn1cnc2sc(C)c(S(=O)(=O)N3CCC(C)CC3)c2c1=O (configuration not stated)	SIRT5 inh 17.4
C/C=C/c1ccc([C@H]2[C@H](CO)N(C(C)=O)[C@H]2CNC(=O)c2ccccc2)cc1	none (no result: CaV13 ICDI inh)
Cc1ccc(S(=O)(=O)NCC[C@@H]2CC[C@H](NC(=O)CCN3CCCCC3)[C@H](CO)O2)cc1	DENV2 CPE rescue 73 (no result: CaV13 ICDI inh)
C[C@H](CO)N1C[C@H](C)[C@H](CN(C)Cc2ccccc2)Oc2ccc(NC(=O)Nc3ccccc3)cc2C1=O	none (no result: CaV13 ICDI inh)
C[C@H]1CN([C@@H](C)CO)C(=O)c2cc(-c3cncnc3)cnc2O[C@@H]1CN(C)C(=O)Nc1ccc2c(c1)OCO2	none (no result: CaV13 ICDI inh)
CC(NC(=O)C(NC(=O)OCc1ccccc1)C(C)O)C(=O)OCc1ccccc1 (configuration not stated)	none (no result: SIRT5 inh)
COc1ccc(NC(=O)Nc2ccc3c(c2)CC(=O)N([C@@H](C)CO)C[C@@H](C)[C@@H](CN(C)Cc2ccncc2)O3)cc1	none (no result: CaV13 ICDI inh)
Cc1nc(CN(C)Cc2nc(Cc3cccc(F)c3)no2)cs1	SIRT5 inh 26
CCOC(=O)/C(C#N)=C/c1cc2ccccc2nc1N1CCCCC1	SIRT5 inh 111.9
COc1ccc(Nc2n[nH]c(C)c2[N+](=O)[O-])cc1	none
COc1cc(C(=O)NCC2(N(C)C)CCCCC2)ccc1OCc1ccccc1	SIRT5 inh 65
O=C(Nc1nnc([C@@H]2C[C@H](O)[C@@H](CO)O2)s1)c1ccccc1Cl	none
CCCC#Cc1cnc2c(c1)C(=O)N([C@H](C)CO)C[C@H](C)[C@H](CN(C)Cc1ccccc1)O2	none (no result: CaV13 ICDI inh)
Cc1noc(C)c1NC(=O)Nc1ccc2c(c1)C(=O)N([C@H](C)CO)C[C@@H](C)[C@H](CN(C)C(=O)Nc1ccccc1)OCCCC[C@@H](C)O2	none (no result: CaV13 ICDI inh)
O=C(N[C@H]1CC[C@H](CCNS(=O)(=O)c2ccc(Cl)cc2)O[C@H]1CO)c1cnccn1	SIRT5 inh 32 (no result: CaV13 ICDI inh)
CC(C)NC(=O)Nc1ccc2c(c1)C(=O)N([C@@H](C)CO)C[C@@H](C)[C@H](CN(C)Cc1ccc(C(=O)O)cc1)OCCCC[C@H](C)O2	none (no result: CaV13 ICDI inh)
O=C(O)CN1C(=O)/C(=C2\SC(=S)N(C(Cc3ccccc3)C(=O)O)C2=O)c2ccccc21 (configuration not stated)	SIRT5 inh 17
COc1ccc(-c2ccccc2)cc1NC(=O)c1cccs1	DENV2 CPE rescue 49, SIRT5 inh 16
O=C(CCCl)Nc1nnc(SCC(=O)NC2CCCC2)s1	SIRT5 inh 60
